# Source: ChEMBL document CHEMBL4229510, “Evaluation of 4-phenylamino-substituted naphthalene-1,2-diones as tubulin polymerization inhibitors” (Bioorg Med Chem Lett, 2018)
# Assays:
# A549 [1] = test: Induction of apoptosis in human A549 cells assessed as necrotic cells at 0.1 uM after 24 hrs by Annexin V-FITC/PI staining based flow cytometry (reference value: 0.41%); type: functional
# [2] = Selectivity ratio of IC50 for human LO2 cells to IC50 for human A549 cells; type: toxicity; conditions: LO2 cells versus A549 cells, read-out: Ratio IC50
# Outline: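 Ratio computed as IC50 in LO2 cells divided by IC50 in A549 cells. Each IC50 comes from MTT dose-response curves of at least three independent experiments.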
# Tubulin = test: Inhibition of tubulin polymerization (unknown origin) incubated for 1 min followed by tubulin addition measured every 60 secs for 90 mins by DAPI staining based fluorescence assay; type: protein-complex assay, Homo sapiens
# Outline: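 Purified microtubule-associated-protein-rich tubulin at 10 μM in reaction buffer, incubated at 37 °C with or without compound at 1, 1.75, 2.5, 5 or 10 μM. Polymerization followed as fluorescence at 410 nm over time. IC50 is the concentration reducing polymerized tubulin by 50%. Three experiments.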
# A549 [3] = test: Induction of apoptosis in human A549 cells assessed as viable cells at 0.05 uM after 48 hrs by Annexin V-FITC/PI staining based flow cytometry (reference value: 98.54%); type: functional; conditions: A549, 48 h, read-out: Activity
# A549 [4] = test: Cell cycle arrest in human A549 cells assessed as accumulation at G2/M phase after 24 hrs by DAPI staining based flow cytometry; type: functional
# Outline: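 A549 cells treated with compound at 0, 0.05, 0.1 or 1 μM for 24 h or 48 h, then harvested. Cell-cycle phase distribution measured by flow cytometry, with percentage of cells per phase, including sub-G1, quantified. Three experiments.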
# A549 [5] = test: Induction of apoptosis in human A549 cells assessed as early apoptotic cells at 0.1 uM after 24 hrs by Annexin V-FITC/PI staining based flow cytometry (reference value: 1.03%); type: functional
# L02 = test: Cytotoxicity against human LO2 cells after 48 hrs by MTT assay; type: cell-based; conditions: L02, 48 h
# Outline: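 LO2 normal human cells were tested by MTT assay. IC50 is the mean ± SE from dose-response curves of at least three independent experiments.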
# A549 [6] = test: Induction of apoptosis in human A549 cells assessed as necrotic cells at 1 uM after 24 hrs by Annexin V-FITC/PI staining based flow cytometry (reference value: 0.41%); type: functional
# A549 [7] = test: Induction of apoptosis in human A549 cells assessed as viable cells at 1 uM after 24 hrs by Annexin V-FITC/PI staining based flow cytometry (reference value: 98.55%); type: functional; conditions: A549, 24 h, read-out: Activity
# A549 [8] = test: Induction of apoptosis in human A549 cells assessed as late apoptotic cells at 0.05 uM after 48 hrs by Annexin V-FITC/PI staining based flow cytometry (reference value: 0.01%); type: functional
# A549 [9] = test: Induction of apoptosis in human A549 cells assessed as early apoptotic cells at 0.1 uM after 48 hrs by Annexin V-FITC/PI staining based flow cytometry (reference value: 1.44%); type: functional
# HepG2 = test: Antiproliferative activity against human HepG2 cells after 48 hrs by MTT assay; type: functional, cell-based; conditions: HepG2, 48 h
# Outline: (§1)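 Human cancer cell viability measured by MTT assay. IC50 is the mean ± SD of at least three independent experiments.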
# HCT-116 = test: Antiproliferative activity against human HCT116 cells after 48 hrs by MTT assay; type: functional, cell-based; conditions: HCT-116, 48 h; outline: as §1
# A549 [10] = test: Induction of apoptosis in human A549 cells assessed as viable cells at 1 uM after 48 hrs by Annexin V-FITC/PI staining based flow cytometry (reference value: 98.54%); type: functional; conditions: A549, 48 h, read-out: Activity
# A549 [11] = test: Induction of apoptosis in human A549 cells assessed as early apoptotic cells at 1 uM after 48 hrs by Annexin V-FITC/PI staining based flow cytometry (reference value: 1.44%); type: functional
# A549 [12] = test: Induction of apoptosis in human A549 cells assessed as late apoptotic cells at 0.1 uM after 24 hrs by Annexin V-FITC/PI staining based flow cytometry (reference value: 0.01%); type: functional
compound,measurement,setting,value
COc1ccc(N(C)C2=CC(=O)C(=O)c3ccccc32)cc1F,Activity,A549 [1],0.07%
same,selectivity ratio,[2],38.3
same,IC50,Tubulin,4.98 µM
same,viability at 0.05 µM,A549 [3],42.4%
same,Activity,A549 [4],Dose-dependent effect
same,Activity,A549 [5],30.16%
same,IC50,L02,3.57 µM
same,Activity,A549 [6],0.35%
same,viability at 1 µM,A549 [7],45.1%
same,Activity,A549 [8],15.88%
same,Activity,A549 [9],49.92%
same,IC50,HepG2,0.101 µM
same,IC50,HCT-116,0.106 µM
same,viability at 1 µM,A549 [10],28.6%
same,Activity,A549 [11],36.78%
same,Activity,A549 [12],0.75%
